For orientation: IC50 means the midpoint of a concentration-inhibition curve.

“Also recorded” adds a separate entry of the source.

Data set [1] concerns UACC 903 and 1205 Lu cells. Kind of data set: Apo-ONE caspase-3/7 apoptosis assay. The format is cell-based, human. The settings on record: longer exposure.
A further data set relates to MiA PaCa-2. As to the kind of experiment: MTS cell viability, MiA PaCa-2 pancreas cancer. To be noted: read-out: IC50, Other cancer types, 24 h. Format: cell-based. The essentials: (§1)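 Cells kept in DMEM with 1% Glutamax and 10% FBS at 37°C, 5% CO2. Seeded at 5×10^3 cells/well in 96-well plates and grown before treatment. Treated with DMSO vehicle or 0.62 to 40 µmol/L test compound for 24, 48 or 72 h. Viability read by MTS. IC50 per cell line derived from three independent experiments by curve fitting.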

A further data set deals with PC-3. Kind of data set: MTS cell viability, PC-3 prostate cancer. Format: cell-based. To be noted: read-out: IC50, Other cancer types, 24 h. The essentials:
as §1

The next data set relates to UACC 903 melanoma cells. Kind of data set: Natural product library NPL-480 primary screen, MTS. The settings on record: 5 µmol/L, 24 hours, UACC 903, MTS. The format is cell-based, human. The essentials:
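UACC 903 cells plated at 5×10^3 per well in 96-well plates for 24 h. Each library compound, from 10 mM DMSO stocks, added at 5 µmol/L final for 24 h. Viability read by MTS. Screen run three times and averaged.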

Data set [2] deals with UACC 903 xenografted melanoma tumors. Kind of data set: Xenograft tumor growth, UACC 903. The format is in vivo, Athymic Nude-Foxn1nu mice. The settings on record: UACC 903 xenograft, 5–7.5 mg/kg i.p. daily, versus DMSO vehicle control. An outline of the steps:
(§2)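 Female Athymic Nude-Foxn1nu mice, 3–4 weeks old, injected s.c. above both rib cages with 1×10^6 UACC 903 or 1205 Lu cells in 0.2 mL DMEM with 10% FBS and 1% Glutamax. At day 6, with 50–75 mm3 tumors, mice randomized (5 mice/group, 2 tumors/mouse). Dosed i.p. daily for 3–4 weeks with DMSO vehicle or […] test compound, depending on cell line. Tumor size and body weight measured every 2 days.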

The next data set deals with HCT-116. Kind of data set: MTS cell viability, HCT-116 colon cancer. The format is cell-based. To be noted: read-out: IC50, Other cancer types, 24 h. An outline of the steps:
as §1

Data set [3] deals with preexisting xenografted melanoma tumors. As to the kind of experiment: Xenograft tumor growth and body weight, UACC 903 or 1205 Lu. Format: in vivo, Athymic Nude-Foxn1nu mice. The essentials:
as §2

A further data set relates to cannabinoid receptor CB1. To be noted: cited from earlier work.
The test system of another data set is SW-480. As to the kind of experiment: MTS cell viability, SW-480 colon cancer. Format: cell-based. To be noted: read-out: IC50, Other cancer types, 24 h. The essentials:
as §1

The subject of another data set is LNCap. Kind of data set: MTS cell viability, LNCap prostate cancer. The format is cell-based. The settings on record: read-out: IC50, Other cancer types, 24 h. The essentials:
as §1

In another data set the test system is pStat3 (Tyr705). Kind of data set: Western blot of size and time matched tumor lysates, pStat3. The format is in vivo, nude mice. The settings on record: days 11, 13 and 15, 7.5 mg/kg i.p. daily from day 6, versus DMSO. The essentials:
(§3)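 Same size- and time-matched UACC 903 s.c. tumors in nude mice: 7.5 mg/kg test compound or DMSO vehicle given i.p. daily from day 6. Lysates from tumors harvested at days 11, 13 and 15 immunoblotted for pAkt (Ser473) or pStat3 (Tyr705), compared with vehicle-treated tumors.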
In general terms: In western blotting, separated proteins are transferred to a membrane and probed.

The test system of another data set is G-protein activity. To be noted: cited from earlier work.
A further data set concerns MCF-7. Kind of data set: MTS cell viability, MCF-7 breast cancer. Format: cell-based. To be noted: read-out: IC50, Other cancer types, 24 h. An outline of the steps:
as §1

The next data set deals with pAkt (Ser473). As to the kind of experiment: Western blot of size and time matched tumor lysates, pAkt. Format: in vivo, nude mice. The settings on record: days 11, 13 and 15, 7.5 mg/kg i.p. daily from day 6, versus DMSO. An outline of the steps:
as §3

A further data set has as its system PI3K/Akt pathway. As to the kind of experiment: Western blot of pathway signaling, PI3K/Akt. Format: cell-based, human. To be noted: 3 to 6 µmol/L for 3 to 24 hours, UACC 903 and 1205 Lu. An outline of the steps:
(§4)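 1.5×10^6 melanoma cells plated in 100 mm dishes. After 48 h, treated with 3–6 µmol/L test compound for 3 to 24 h, then lysed in RIPA and immunoblotted with ECL detection; α-enolase as loading control. Probes: MAPK, phospho-Erk1/2 (Thr202/Tyr204) and total Erk1/2; PI3K/Akt, phospho-Akt (Ser473), total Akt, phospho-PRAS40 (Thr246), phospho-p70S6K (Thr389); STAT3, phospho-Stat3 (Tyr705), total Stat3.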

The test system of another data set is melanoma cells. Kind of data set: MTS cell viability, melanoma cell lines. The format is cell-based, human. An outline of the steps:
(§5)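 Melanoma lines (WM35, SbCl2, WM115, WM278.1, SK-MEL-24, 1205 Lu, UACC 903) and normal cells (FOM103 melanocytes, FF2441 fibroblasts, foreskin keratinocytes) seeded at 5×10^3 cells/well in 96-well plates. Exposed to DMSO vehicle or 0.62–40 µmol/L test compound for 24, 48 or 72 h, then MTS read. IC50 from three independent experiments per line, averaged across each group.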

In data set [4] the test system is 1205 Lu xenografted melanoma tumors. Kind of data set: Xenograft tumor growth, 1205 Lu. Format: in vivo, Athymic Nude-Foxn1nu mice. To be noted: 1205 Lu xenograft, 5–7.5 mg/kg i.p. daily, versus DMSO vehicle control. An outline of the steps: as §2
For another data set, the system named is UACC 903 tumors. As to the kind of experiment: Size and time matched tumors, Ki-67 immunohistochemistry. Format: in vivo, nude mice. To be noted: day 11, UACC 903 tumors, 7.5 mg/kg i.p. daily from day 6. The essentials: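 Nude mice injected s.c. with 2.5×10^6 UACC 903 cells. From day 6, dosed i.p. daily to day 15 with DMSO vehicle or 7.5 mg/kg test compound. Size- and time-matched tumors harvested at days 11, 13 and 15 and immunostained with mouse anti-human Ki-67. Positive cells scored as % of total cells, ≥6 tumors, 4–6 fields each.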

Another data set deals with HT-1080. Kind of data set: MTS cell viability, HT-1080 fibrosarcoma. Format: cell-based. To be noted: read-out: IC50, Other cancer types, 24 h. The essentials:
as §1

A further data set has as its system normal cells. As to the kind of experiment: MTS cell viability, normal cells. Format: cell-based, human. To be noted: read-out: average IC50, normal cells; average over normal cells. The essentials:
as §5

Data set [5] has as its system UACC 903 and 1205 Lu cells. As to the kind of experiment: Cell cycle analysis, propidium iodide FACS. Format: cell-based, human. The settings on record: 24 hours leelamine treatment, propidium iodide stained UACC 903 and 1205 Lu cells.
The subject of another data set is A-549. Kind of data set: MTS cell viability, A-549 lung cancer. The format is cell-based. To be noted: read-out: IC50, Other cancer types, 24 h. An outline of the steps: as §1
The test system of the next data set is STAT3 pathway. Kind of data set: Western blot of pathway signaling, STAT3. Format: cell-based, human. The settings on record: UACC 903 and 1205 Lu. The essentials:
as §4

Another data set concerns HT-29. Kind of data set: MTS cell viability, HT-29 colon cancer. The settings on record: read-out: IC50, Other cancer types, 24 h. The format is cell-based. An outline of the steps:
as §1

Another data set relates to MDA-MB-231. As to the kind of experiment: MTS cell viability, MDA-MB-231 breast cancer. Format: cell-based. The settings on record: read-out: IC50, Other cancer types, 24 h. The essentials: as §1
A further data set is described as follows: Toxicity assessment. Format: in vivo. The settings on record: Swiss Webster mice; for blood markers of major organ function (ALP, ALT, AST, CK, CREA, GLU): 10 mg/kg i.p. daily. The essentials: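 Swiss Webster mice (n=5) given 5 or 10 mg/kg test compound i.p. daily for 22 days and weighed daily. At termination, blood taken by cardiac puncture into lithium heparin serum separator tubes for ALP, ALT, AST, CK, creatinine and glucose. On day 22 liver, spleen, kidney, intestine, lung and heart were formalin-fixed, paraffin-embedded, H&E stained and examined microscopically.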

Another data set relates to MAPK pathway. As to the kind of experiment: Western blot of pathway signaling, MAPK. Format: cell-based, human. To be noted: 3 to 6 µmol/L for 3 to 24 hours, UACC 903 and 1205 Lu. The essentials:
as §4

For data set [6], the system named is mutant V600EB-Raf melanoma. To be noted: cited from earlier work.

Molecule `CC(C)c1ccc2c(c1)CC[C@H]1[C@](C)(CN)CCC[C@]21C` [leelamine, Dehydroabietylamine] registered an increase in apoptosis in data set [1] of 600%. Also, the IC50 in the data set with MiA PaCa-2 amounted to 4.69 ± 0.37 µM; in the data set with PC-3, 5.41 ± 2.6 µM; in the data set with HCT-116 it was 4.8 ± 0.5 µM; in the data set with SW-480, 1.55 ± 0.33 µM; with LNCap it was 10.9 ± 0.23 µM; in the data set on MCF-7 it was 7.12 ± 1.3 µM. The half-inhibitory concentration (IC50) with melanoma cells (read-out: average IC50, cultured melanoma cells, average over melanoma cells) was 2 µM; in the data set with HT-1080 it was 4.01 ± 0.27 µM; in the data set with normal cells, 9.3 µM; with A-549 it was 8.81 ± 0.82 µM; with HT-29 it was 5.95 ± 1.23 µM; in the data set with MDA-MB-231, 5.82 ± 0.87 µM. Besides, the “decrease in cell viability” value in the data set on UACC 903 melanoma cells is “approximately 95%”. Also, the “reduction of tumor volume” value in data set [2] stood at 61%; in data set [4], 57%. Moreover, in data set [3] (average of UACC 903 and 1205 Lu xenografts, i.p. daily for 3 to 4 weeks), the “inhibition of growth of preexisting xenografted melanoma tumors, average” value came out at 60%. Further, the animal body weight result in [3] (xenograft-bearing nude mice, leelamine i.p. daily versus DMSO control) was “no significant differences”. Further, the “binding to the cannabinoid receptor CB1” value in the data set with cannabinoid receptor CB1 is listed as “weakly binding”. For the same molecule, in the data set with pStat3 (Tyr705), the “pStat3 (Tyr705) in tumor lysates” value is listed as “decreased; also recorded: inhibition”. In addition, the “stimulation of G-protein activity” value in the data set with G-protein activity is “not stimulating”. Also, the “active pAkt (Ser473) in tumor lysates” value in the data set on pAkt (Ser473) is “decreased; also recorded: inhibition”. Besides, the “signaling through PI3K pathway” value with PI3K/Akt pathway is “Decreased signaling”. In addition, the “fold more effective at inhibiting cultured melanoma cell survival than normal cells” value in the data set with melanoma cells (melanoma cells versus normal cells, average) came out at 4.5 fold. Further, in the data set with UACC 903 tumors, the “reduction in proliferating cells (Ki-67)” value was determined as 50%. Besides, in [5], the cell cycle distribution result was “increase in the sub-G0/G1 and G0/G1 cell populations, with a corresponding decrease in the S-phase population”. The “signaling through STAT3 pathway” value in the data set with STAT3 pathway (3 to 6 µmol/L for 3 to 24 hours) is “Decreased signaling”. Moreover, in the data set on STAT3 pathway (3 to 6 µmol/L), the “time from which inhibition of STAT3 pathway occurred” value is no less than 12 h. Besides, the “blood markers of major organ function (ALP, ALT, AST, CK, CREA, GLU)” value in “Toxicity assessment” (after 22 days, 10 mg/kg) was “No significant differences; also recorded: negligible toxicity”; in the data set “Toxicity assessment” (after 22 days, listed as Leelamine, 10 mg/kg) it was “without affecting”. Also, the “histological examination of H&E stained vital organ sections (cellular morphology or overall structure)” value in the data set “Toxicity assessment” (10 mg/kg, after 22 days, liver, spleen, kidney, intestine, lung, heart, 10 mg/kg) is listed as “no change; also recorded: no differences”. Moreover, the body weights entry in “Toxicity assessment” (5 or 10 mg/kg i.p. daily, 22 days) is listed as “No significant difference”. The “signaling through MAPK pathway” value in the data set on MAPK pathway is recorded as “Decreased signaling”.
Regarding `CCCS(=O)(=O)Nc1ccc(F)c(C(=O)c2c[nH]c3ncc(-c4ccc(Cl)cc4)cc23)c1F` [Zelboraf], the progression-free survival in [6] is listed as 6.2 months. The “partial or complete anti-tumor response rate” value in data set [6] (patients having mutant V600EB-Raf, first 2-month treatment cycle) is given as “approximately 80%”.

(Values after publication PMC4377161 (Molecular cancer therapeutics, 2014).)
